Source: the array DNA melting data of Ke et al. (doi:10.1101/2024.01.08.574731)

Legend:
[1] = folding enthalpy; higher = less favourable; fluorescence melt of hairpins on a sequencing array, two-state fit; settings: sodium 0.088 M
Summary of the method: (§1)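 Melting temperature and folding enthalpy were derived from bootstrapped two-state fits. The fitted temperatures were raised by 9.35 °C to agree with UV melts, and four replicates were combined by inverse variance. The underlying data were Cy3 fluorescence images of library hairpins, with annealed Cy3 and quencher oligos, on a sequenced MiSeq flow cell in 50 mM Na-HEPES pH 8.0, 25 mM NaCl, taken in 2.5 °C steps up to 60 °C, normalised to pre-quench Cy3 and to control constructs.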

[2] = melting temperature; fluorescence melt of hairpins on a sequencing array, two-state fit, raised by 9.35 °C to match UV melts; settings: sodium 0.088 M
Summary of the method: as §1

AAAACGAAAGTTTT (((((....)))))
folding enthalpy [1]: -14.8 kcal/mol
Tm [2]: 47.3 °C

AAACAGAAATGTTT (((((....)))))
folding enthalpy [1]: -11.4 kcal/mol
Tm [2]: 25.3 °C

AAACGGAAACGTTT (((((....)))))
folding enthalpy [1]: -21.3 kcal/mol
Tm [2]: 45.1 °C

AAACTGAAAAGTTT (((((....)))))
folding enthalpy [1]: -13.4 kcal/mol
Tm [2]: 33.6 °C

AACATGAAAATGTT (((((....)))))
folding enthalpy [1]: -14.7 kcal/mol
Tm [2]: 33.6 °C

AACCGGAAACGGTT (((((....)))))
folding enthalpy [1]: -19.8 kcal/mol
Tm [2]: 50 °C

AAGCAGAAATGCTT (((((....)))))
folding enthalpy [1]: -16.8 kcal/mol
Tm [2]: 42.1 °C

AAGTGGAAACACTT (((((....)))))
folding enthalpy [1]: -19.6 kcal/mol
Tm [2]: 42 °C

AATCGGAAACGATT (((((....)))))
folding enthalpy [1]: -22.9 kcal/mol
Tm [2]: 44.5 °C

AATGCGAAAGCATT (((((....)))))
folding enthalpy [1]: -15.3 kcal/mol
Tm [2]: 64.9 °C

AATTCGAAAGAATT (((((....)))))
folding enthalpy [1]: -14.3 kcal/mol
Tm [2]: 43.3 °C

ACACTGAAAAGTGT (((((....)))))
folding enthalpy [1]: -23.4 kcal/mol
Tm [2]: 47.4 °C

ACCGAGAAATCGGT (((((....)))))
folding enthalpy [1]: -18.3 kcal/mol
Tm [2]: 49.5 °C

ACCTAGAAATAGGT (((((....)))))
folding enthalpy [1]: -11.8 kcal/mol
Tm [2]: 36.8 °C

ACCTCGAAAGAGGT (((((....)))))
folding enthalpy [1]: -19.9 kcal/mol
Tm [2]: 59.5 °C

ACGTAGAAATACGT (((((....)))))
folding enthalpy [1]: -19.9 kcal/mol
Tm [2]: 37.9 °C

ACGTTGAAAAACGT (((((....)))))
folding enthalpy [1]: -20.2 kcal/mol
Tm [2]: 47.1 °C

AGAACCAGAAATGGTTCT (((((((....)))))))
folding enthalpy [1]: -31.4 kcal/mol
Tm [2]: 55.2 °C

AGAACGAAAGTTCT (((((....)))))
folding enthalpy [1]: -19.9 kcal/mol
Tm [2]: 53.1 °C

AGAATGAAAATTCT (((((....)))))
folding enthalpy [1]: -10.8 kcal/mol
Tm [2]: 25.9 °C

AGAGGGAAACCTCT (((((....)))))
folding enthalpy [1]: -16.6 kcal/mol
Tm [2]: 43.4 °C

AGCTAGAAATAGCT (((((....)))))
folding enthalpy [1]: -14.9 kcal/mol
Tm [2]: 41.3 °C

AGGGAGAAATCCCT (((((....)))))
folding enthalpy [1]: -18.6 kcal/mol
Tm [2]: 42 °C

AGGTCGAAAGACCT (((((....)))))
folding enthalpy [1]: -22.1 kcal/mol
Tm [2]: 67.4 °C

AGTAGGAAACTACT (((((....)))))
folding enthalpy [1]: -16.9 kcal/mol
Tm [2]: 33.2 °C

AGTGAGAAATCACT (((((....)))))
folding enthalpy [1]: -15.7 kcal/mol
Tm [2]: 38.5 °C

AGTTGGAAACAACT (((((....)))))
folding enthalpy [1]: -19.9 kcal/mol
Tm [2]: 43.2 °C

AGTTTGAAAAAACT (((((....)))))
folding enthalpy [1]: -12.1 kcal/mol
Tm [2]: 33 °C

ATAGCGAAAGCTAT (((((....)))))
folding enthalpy [1]: -15.9 kcal/mol
Tm [2]: 54 °C

ATCACGAAAGTGAT (((((....)))))
folding enthalpy [1]: -25.6 kcal/mol
Tm [2]: 54.8 °C

ATCAGGAAACTGAT (((((....)))))
folding enthalpy [1]: -16.5 kcal/mol
Tm [2]: 40.6 °C

ATCTCGAAAGAGAT (((((....)))))
folding enthalpy [1]: -20.9 kcal/mol
Tm [2]: 51.1 °C

ATGCAGAAATGCAT (((((....)))))
folding enthalpy [1]: -24.1 kcal/mol
Tm [2]: 46.2 °C

ATGGAGAAATCCAT (((((....)))))
folding enthalpy [1]: -14.6 kcal/mol
Tm [2]: 36 °C

ATTACGAAAGTAAT (((((....)))))
folding enthalpy [1]: -17.5 kcal/mol
Tm [2]: 44.4 °C

ATTCAGAAATGAAT (((((....)))))
folding enthalpy [1]: -11.5 kcal/mol
Tm [2]: 29.3 °C

CAAATGAAAATTTG (((((....)))))
folding enthalpy [1]: -12.8 kcal/mol
Tm [2]: 32.8 °C

CAACCCGAAAGGCTTG (((.((....)).)))
folding enthalpy [1]: -16 kcal/mol
Tm [2]: 30.2 °C

CAAGTGAAAACTTG (((((....)))))
folding enthalpy [1]: -23.7 kcal/mol
Tm [2]: 42.9 °C

CACCGGAAACGGTG (((((....)))))
folding enthalpy [1]: -30 kcal/mol
Tm [2]: 60.5 °C

CACTGGAAACAGTG (((((....)))))
folding enthalpy [1]: -26.7 kcal/mol
Tm [2]: 50.7 °C

CAGAAGAAATTCTG (((((....)))))
folding enthalpy [1]: -12.7 kcal/mol
Tm [2]: 33.8 °C

CAGAGGAAACTCTG (((((....)))))
folding enthalpy [1]: -21.1 kcal/mol
Tm [2]: 45 °C

CAGATGAAAATCTG (((((....)))))
folding enthalpy [1]: -22.9 kcal/mol
Tm [2]: 44.4 °C

CAGCGGAAACGCTG (((((....)))))
folding enthalpy [1]: -20.8 kcal/mol
Tm [2]: 69.3 °C

CATCGGAAACGATG (((((....)))))
folding enthalpy [1]: -25.8 kcal/mol
Tm [2]: 53.5 °C

CATTCGAAAGAATG (((((....)))))
folding enthalpy [1]: -23.2 kcal/mol
Tm [2]: 49.7 °C

CCACAGAAATGTGG (((((....)))))
folding enthalpy [1]: -18.5 kcal/mol
Tm [2]: 50.5 °C

CCAGAGAAATCTGG (((((....)))))
folding enthalpy [1]: -19.2 kcal/mol
Tm [2]: 44.4 °C

CCATCGAAAGATGG (((((....)))))
folding enthalpy [1]: -23.3 kcal/mol
Tm [2]: 60.5 °C

CCCTTGAAAAAGGG (((((....)))))
folding enthalpy [1]: -16.9 kcal/mol
Tm [2]: 47.2 °C

CCTATGAAAATAGG (((((....)))))
folding enthalpy [1]: -14.2 kcal/mol
Tm [2]: 41.2 °C

CCTGAGAAATCAGG (((((....)))))
folding enthalpy [1]: -19.4 kcal/mol
Tm [2]: 44.8 °C

CCTGGGAAACCAGG (((((....)))))
folding enthalpy [1]: -19.5 kcal/mol
Tm [2]: 55 °C

CCTGTGAAAACAGG (((((....)))))
folding enthalpy [1]: -17 kcal/mol
Tm [2]: 51.6 °C

CGAAACGGAAACGTTCG (((.(((....))))))
folding enthalpy [1]: -25.9 kcal/mol
Tm [2]: 45 °C

CGAACCGGAAACGGTCG (((.(((....))))))
folding enthalpy [1]: -23 kcal/mol
Tm [2]: 51.4 °C

CGAACGGAAACGTACTCG ((((((....)))..)))
folding enthalpy [1]: -5.58 kcal/mol
Tm [2]: 15 °C

CGAACGGAAACGTGTTCG ((((((....)))..)))
folding enthalpy [1]: -26.7 kcal/mol
Tm [2]: 42.6 °C

CGAACTCGGAAACGATCG (((..(((....))))))
folding enthalpy [1]: -16.3 kcal/mol
Tm [2]: 22.9 °C

CGAATCGGAAACGACTCG (((.(((....))).)))
folding enthalpy [1]: -36.2 kcal/mol
Tm [2]: 42.1 °C

CGAATGCGGAAACGCTCG (((..(((....))))))
folding enthalpy [1]: -15.3 kcal/mol
Tm [2]: 37.2 °C

CGACACGGAAACGTTCG (((.(((....))))))
folding enthalpy [1]: -35 kcal/mol
Tm [2]: 42 °C

CGACCGGAAACGGCATCG ((((((....)))..)))
folding enthalpy [1]: -14.8 kcal/mol
Tm [2]: 30 °C

CGACCGGAAACGGGGTCG ((((((....)))..)))
folding enthalpy [1]: -28.8 kcal/mol
Tm [2]: 48.6 °C

CGACCGGAAACGGTTCG ((((((....))).)))
folding enthalpy [1]: -20.1 kcal/mol
Tm [2]: 49.2 °C

CGAGACGGAAACGTATCG (((.(((....))).)))
folding enthalpy [1]: -34.6 kcal/mol
Tm [2]: 52.1 °C

CGAGACGGAAACGTGTCG (((.(((....))).)))
folding enthalpy [1]: -37.6 kcal/mol
Tm [2]: 52.1 °C

CGAGAGCGGAAACGCTCG (((..(((....))))))
folding enthalpy [1]: -18.5 kcal/mol
Tm [2]: 58.4 °C

CGAGATCGGAAACGATCG (((..(((....))))))
folding enthalpy [1]: -20 kcal/mol
Tm [2]: 51.6 °C

CGAGCCGGAAACGGTCG (((.(((....))))))
folding enthalpy [1]: -27.3 kcal/mol
Tm [2]: 48.6 °C

CGAGCGGAAACGCATCG ((((((....))).)))
folding enthalpy [1]: -20.9 kcal/mol
Tm [2]: 48.5 °C

CGAGCGGAAACGCATTCG ((((((....)))..)))
folding enthalpy [1]: -14.8 kcal/mol
Tm [2]: 33.1 °C

CGAGCGGAAACGCCGTCG ((((((....)))..)))
folding enthalpy [1]: -15.5 kcal/mol
Tm [2]: 55 °C

CGAGCGGAAACGCGCTCG ((((((....)))..)))
folding enthalpy [1]: -26.4 kcal/mol
Tm [2]: 68.5 °C

CGAGCGGAAACGCTCTCG ((((((....)))..)))
folding enthalpy [1]: -8.45 kcal/mol
Tm [2]: 40.5 °C

CGAGGTCGGAAACGATCG (((..(((....))))))
folding enthalpy [1]: -21 kcal/mol
Tm [2]: 41.2 °C

CGAGTCGGAAACGATCG (((.(((....))))))
folding enthalpy [1]: -27.4 kcal/mol
Tm [2]: 40.8 °C

CGATAACGGAAACGTTCG (((..(((....))))))
folding enthalpy [1]: -16.1 kcal/mol
Tm [2]: 35.6 °C

CGATCGGAAACGAAATCG ((((((....)))..)))
folding enthalpy [1]: -22.2 kcal/mol
Tm [2]: 33.9 °C

CGATCGGAAACGAATCG ((((((....))).)))
folding enthalpy [1]: -34.7 kcal/mol
Tm [2]: 46 °C

CGATCGGAAACGAGATCG ((((((....)))..)))
folding enthalpy [1]: -28.4 kcal/mol
Tm [2]: 42.5 °C

CGATCGGAAACGATATCG ((((((....)))..)))
folding enthalpy [1]: -18.4 kcal/mol
Tm [2]: 35.5 °C

CGATCGGAAACGATTCG ((((((....))).)))
folding enthalpy [1]: -24.9 kcal/mol
Tm [2]: 43.7 °C

CGATCGGAAACGATTTCG ((((((....)))..)))
folding enthalpy [1]: -20.4 kcal/mol
Tm [2]: 30.2 °C

CGATGCGGAAACGCGTCG (((.(((....))).)))
folding enthalpy [1]: -47.4 kcal/mol
Tm [2]: 62.1 °C

CGATGGAAACATCG (((((....)))))
folding enthalpy [1]: -23.9 kcal/mol
Tm [2]: 52.6 °C

CGATTCCGGAAACGGTCG (((..(((....))))))
folding enthalpy [1]: -27.7 kcal/mol
Tm [2]: 36.2 °C

CGATTCGGAAACGACTCG (((.(((....))).)))
folding enthalpy [1]: -37.8 kcal/mol
Tm [2]: 42.6 °C

CGATTGCGGAAACGCTCG (((..(((....))))))
folding enthalpy [1]: -15.9 kcal/mol
Tm [2]: 33.5 °C

CGATTTCGGAAACGATCG (((..(((....))))))
folding enthalpy [1]: -9.46 kcal/mol
Tm [2]: 29.6 °C

CGCACCCGGAAACGGGCG (((..(((....))))))
folding enthalpy [1]: -12 kcal/mol
Tm [2]: 46.1 °C

CGCACCGGAAACGGGCG (((.(((....))))))
folding enthalpy [1]: -25.2 kcal/mol
Tm [2]: 55.7 °C

CGCACGGAAACGTCAGCG ((((((....)))..)))
folding enthalpy [1]: -26.4 kcal/mol
Tm [2]: 42.7 °C

CGCACGGAAACGTCTGCG ((((((....)))..)))
folding enthalpy [1]: -23.8 kcal/mol
Tm [2]: 42.6 °C

CGCACGGAAACGTGAGCG ((((((....)))..)))
folding enthalpy [1]: -14.8 kcal/mol
Tm [2]: 50.5 °C
